Reference: ChEMBL document CHEMBL4052825, “Identification of Novel Coumestan Derivatives as Polyketide Synthase 13 Inhibitors against Mycobacterium tuberculosis” (J Med Chem, 2018)
≈ marks a conversion by molar mass, not a printed value. Calls of active or inactive are those of the source. The calls are words filed in the database; no cut-off is given here.

System: not listed separately
Assay: Selectivity index, ratio of IC50 for human QSG7701 cells to MIC=<90 for Mycobacterium tuberculosis H37Rv
Type: toxicity
Conditions: read-out: Selectivity Index

SMILES | selectivity ratio
O=c1oc2ccccc2c2oc3ccc(O)c(CN4CCCCC4)c3c12 | > 100
COc1ccc2c(c1)oc(=O)c1c2oc2ccc(O)c(CN3CCCCC3)c21 | > 100

System: Mycobacterium tuberculosis H37Rv
Assay: Inhibition of PKS13 in Mycobacterium tuberculosis H37Rv assessed as reduction in bacterial growth after […] by MABA
Conditions: not given

SMILES | MIC=<90
CCOC(=O)c1c(-c2ccccc2)oc2ccc3c(c12)CN(CCC(C)C)CO3 | 4 µg/mL
CCOC(=O)c1c(-c2ccccc2)oc2ccc(O)c(CN3CCN(C)CC3)c12 | > 64 µg/mL
COc1ccc2oc(=O)c3c(oc4ccc5c(c43)CN(CC3CC3)CO5)c2c1 | 16 µg/mL
O=c1oc2ccc(F)cc2c2oc3ccc4c(c3c12)CN(CC1CC1)CO4 | 16 µg/mL
Cc1ccc2oc(=O)c3c(oc4ccc5c(c43)CN(CC3CC3)CO5)c2c1 | 4 µg/mL
O=c1oc2ccccc2c2oc3ccc(O)cc3c12 | > 64 µg/mL
COc1ccc2oc(=O)c3c(oc4ccc(O)c(CN5CCCCC5)c43)c2c1 | 4 µg/mL
CCOC(=O)c1c(-c2ccc(OC)cc2)oc2ccc3c(c12)CN(CC1CC1)CO3 | 2 µg/mL
CCOC(=O)c1c(-c2ccccc2)oc2ccc(O)c(CN3CCC(C)CC3)c12 | 2.5 µM
CCOC(=O)c1c(-c2ccccc2)oc2ccc(O)c(CN3CCC(CO)CC3)c12 | 16 µg/mL
CCOC(=O)c1c(-c2ccc(C(F)(F)F)cc2)oc2ccc(O)c(CN3CCCCC3)c12 | 8 µg/mL
Cc1ccc2oc(=O)c3c(oc4ccc(O)c(CN5CCCCC5)c43)c2c1 | 0.5 µg/mL
O=c1oc2ccc(Cl)cc2c2oc3ccc4c(c3c12)CN(CC1CC1)CO4 | 16 µg/mL
CCCN(CCC)Cc1c(O)ccc2oc(-c3ccccc3)c(C(=O)OCC)c12 | 8 µg/mL
CCNC(=O)c1c(-c2ccccc2)oc2ccc(O)c(CN3CCCCC3)c12 | 4 µg/mL
O=c1oc2ccccc2c2oc3ccc(O)c(CN4CCCCC4)c3c12 | 0.125 to 0.25 µg/mL
COc1ccc2c(c1)oc(=O)c1c2oc2ccc3c(c21)CN(CC1CC1)CO3 | 2 µg/mL
O=C(NC1CC1)c1c(-c2ccccc2)oc2ccc(O)c(CN3CCCCC3)c12 | 8 µg/mL
CCOC(=O)c1c(-c2ccc(OC)cc2OC)oc2ccc(O)c(CN3CCCCC3)c12 | 16 µg/mL
O=C(Nc1ccccc1)c1c(-c2ccccc2)oc2ccc(O)c(CN3CCCCC3)c12 | 8 µg/mL
O=c1oc2ccc(Br)cc2c2oc3ccc4c(c3c12)CN(CC1CC1)CO4 | 8 µg/mL
O=C(NC12CC3CC(CC(C3)C1)C2)c1c(-c2ccccc2)oc2ccc(O)c(CN3CCCCC3)c12 | > 64 µg/mL
O=C(O)c1c(-c2ccccc2)oc2ccc(O)c(CN3CCCCC3)c12 | > 64 µg/mL
O=c1oc2ccccc2c2oc3ccc4c(c3c12)CN(C1CCCC1)CO4 | 0.5 µg/mL

SMILES | MIC=<90
O=c1oc2cc(Br)ccc2c2oc3ccc(O)c(CN4CCCCC4)c3c12 | 1 µg/mL
O=c1oc2cc(F)ccc2c2oc3ccc(O)c(CN4CCCCC4)c3c12 | 1 µg/mL
CCOC(=O)c1c(-c2ccccc2)oc2ccc(O)cc12 | > 64 µg/mL
CCOC(=O)c1c(-c2ccccc2)oc2ccc(OC)c(CN3CCCCC3)c12 | 16 µg/mL
CCOC(=O)c1c(-c2cc(C)ccc2OC)oc2ccc3c(c12)CN(CC1CC1)CO3 | 8 µg/mL
O=C(NCc1ccccc1)c1c(-c2ccccc2)oc2ccc(O)c(CN3CCCCC3)c12 | 16 µg/mL
CCOC(=O)c1c(-c2ccc(OC)cc2)oc2ccc(O)c(CN3CCCCC3)c12 | 16 µg/mL
CCOC(=O)c1c(-c2ccc(C)cc2)oc2ccc3c(c12)CN(CC1CC1)CO3 | 4 µg/mL
CCOC(=O)c1c(-c2ccccc2)oc2ccc(O)c(CN3CCCC3)c12 | 2 µg/mL
CCOC(=O)c1c(-c2ccccc2)oc2ccc3c(c12)CN(C1CCCC1)CO3 | 2 µg/mL
Cc1cc2oc(=O)c3c(oc4ccc5c(c43)CN(CC3CC3)CO5)c2cc1C | 8 µg/mL
CCOC(=O)c1c(-c2ccc(Br)cc2OC)oc2ccc(O)c(CN3CCCCC3)c12 | > 64 µg/mL
CCOC(=O)c1c(-c2ccc(F)cc2)oc2ccc(O)c(CN3CCCCC3)c12 | 0.5 µg/mL
CCOC(=O)c1c(-c2ccccc2)oc2ccc(O)c(CN3CCCCC3)c12 | 2 µg/mL
CCOC(=O)c1c(-c2ccccc2)oc2ccc(O)c(CN3CCOCC3)c12 | > 64 µg/mL
CCOC(=O)c1c(-c2ccccc2)oc2ccc3c(c12)CN(C1CC1)CO3 | 16 µg/mL
CCOC(=O)c1c(-c2cc(C)c(C)cc2OC)oc2ccc(O)c(CN3CCCCC3)c12 | 4 µg/mL
O=c1oc2cc(Cl)c(Cl)cc2c2oc3ccc4c(c3c12)CN(CC1CC1)CO4 | > 64 µg/mL
O=c1oc2ccccc2c2oc3ccc4c(c3c12)CN(C1CCCCC1)CO4 | 16 µg/mL
COc1ccc2c(c1)oc(=O)c1c2oc2ccc(O)c(CN3CCCCC3)c21 | 0.25 µg/mL
O=c1oc2ccccc2c2oc3ccc4c(c3c12)CN(CC1CC1)CO4 | 2 µg/mL
CCOC(=O)c1c(-c2ccccc2)oc2ccc3c(c12)CN(CC1CC1)CO3 | 1 µg/mL
CCOC(=O)c1c(-c2ccc(F)cc2OC)oc2ccc(O)c(CN3CCCCC3)c12 | 8 µg/mL

System: Mycobacterium tuberculosis
Assay: Antitubercular activity against Mycobacterium tuberculosis H37Rv infected in Balb/C mouse assessed as reduction in bacterial growth in mouse serum at 100 mg/kg, po administered via gavage after 30 mins dose by MABA
Type: functional, organism-based
Conditions: not given
In short: (§1)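 Oral serum inhibition titration. Six-week female BALB/c mice (20 g) gavaged with 100 mg/kg compound suspended in 0.5% carboxymethylcellulose. Isoniazid 10 mg/kg was the positive control and vehicle alone the negative control. Cardiac blood taken at 30, 60 and 120 min and serum separated. Serum two-fold serially diluted with 10^4 CFU M. tuberculosis H37Rv, incubated 7 days, read by MABA.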

SMILES | Activity
O=c1oc2ccccc2c2oc3ccc(O)c(CN4CCCCC4)c3c12 | Active

System: not listed separately
Assay: Selectivity index, ratio of IC50 for African green monkey Vero cells to MIC=<90 for Mycobacterium tuberculosis H37Rv
Type: toxicity
Conditions: read-out: Selectivity Index
In short: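 Vero (African green monkey kidney) cytotoxicity IC50 by MABA, divided by the MABA MIC against M. tuberculosis H37Rv to give SI = IC50/MIC.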

SMILES | selectivity ratio
CCOC(=O)c1c(-c2ccccc2)oc2ccc(O)c(CN3CCC(C)CC3)c12 | 16
Cc1ccc2oc(=O)c3c(oc4ccc(O)c(CN5CCCCC5)c43)c2c1 | 16
O=c1oc2ccccc2c2oc3ccc(O)c(CN4CCCCC4)c3c12 | 16 to 32
O=c1oc2ccccc2c2oc3ccc4c(c3c12)CN(C1CCCC1)CO4 | 1
O=c1oc2cc(Br)ccc2c2oc3ccc(O)c(CN4CCCCC4)c3c12 | 8
O=c1oc2cc(F)ccc2c2oc3ccc(O)c(CN4CCCCC4)c3c12 | 8
CCOC(=O)c1c(-c2ccc(F)cc2)oc2ccc(O)c(CN3CCCCC3)c12 | 32
COc1ccc2c(c1)oc(=O)c1c2oc2ccc(O)c(CN3CCCCC3)c21 | 16
CCOC(=O)c1c(-c2ccccc2)oc2ccc3c(c12)CN(CC1CC1)CO3 | 8

System: MRC5
Assay: Cytotoxicity against human MRC5 cells after 48 hrs by CellTiter96 AQueous one solution assay
Type: cell-based
Conditions: MRC5, 48 h
In short: (§2)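 Human cell cytotoxicity. QSG-7701 and HEK293 grown in DMEM; MRC-5 and HFL-1 grown in DMEM/F12. Both media carried 10% FBS with penicillin/streptomycin, 37°C, 5% CO2. Cells seeded at 5,000/well, incubated overnight, then exposed to compound for 48 h. CellTiter 96 AQueous One added for 1 h, absorbance read at 490 nm. IC50 is the mean of three independent experiments.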

SMILES | IC50
O=c1oc2ccccc2c2oc3ccc(O)c(CN4CCCCC4)c3c12 | > 50 µg/mL
COc1ccc2c(c1)oc(=O)c1c2oc2ccc(O)c(CN3CCCCC3)c21 | > 50 µg/mL

System: not listed separately
Assay: Selectivity index, ratio of IC50 for human HFL1 cells to MIC=<90 for Mycobacterium tuberculosis H37Rv
Type: toxicity
Conditions: read-out: Selectivity Index

SMILES | selectivity ratio
O=c1oc2ccccc2c2oc3ccc(O)c(CN4CCCCC4)c3c12 | > 100
COc1ccc2c(c1)oc(=O)c1c2oc2ccc(O)c(CN3CCCCC3)c21 | > 100

System: Vero
Assay: Cytotoxicity against African green monkey Vero cells after 72 hrs by MABA
Type: cell-based
Conditions: Chlorocebus sabaeus

SMILES | IC50
CCOC(=O)c1c(-c2ccccc2)oc2ccc(O)c(CN3CCC(C)CC3)c12 | 16 µg/mL (≈ 40.7 µM)
Cc1ccc2oc(=O)c3c(oc4ccc(O)c(CN5CCCCC5)c43)c2c1 | 8 µg/mL (≈ 22 µM)
O=c1oc2ccccc2c2oc3ccc(O)c(CN4CCCCC4)c3c12 | 4 µg/mL (≈ 11.4 µM)
O=c1oc2ccccc2c2oc3ccc4c(c3c12)CN(C1CCCC1)CO4 | 0.5 µg/mL (≈ 1.38 µM)
O=c1oc2cc(Br)ccc2c2oc3ccc(O)c(CN4CCCCC4)c3c12 | 8 µg/mL (≈ 18.7 µM)
O=c1oc2cc(F)ccc2c2oc3ccc(O)c(CN4CCCCC4)c3c12 | 8 µg/mL (≈ 21.8 µM)
CCOC(=O)c1c(-c2ccc(F)cc2)oc2ccc(O)c(CN3CCCCC3)c12 | 16 µg/mL (≈ 40.3 µM)
COc1ccc2c(c1)oc(=O)c1c2oc2ccc(O)c(CN3CCCCC3)c21 | 4 µg/mL (≈ 10.5 µM)
CCOC(=O)c1c(-c2ccccc2)oc2ccc3c(c12)CN(CC1CC1)CO3 | 8 µg/mL (≈ 21.2 µM)

System: not listed separately
Assay: Metabolic stability in human liver microsomes assessed as parent compound remaining at 10 uM after 60 mins in presence of NADPH
Type: ADME, microsome
Conditions: read-out: Stability

SMILES | remaining at 1 h, 10 µM
O=c1oc2ccccc2c2oc3ccc(O)c(CN4CCCCC4)c3c12 | 14.5%
COc1ccc2c(c1)oc(=O)c1c2oc2ccc(O)c(CN3CCCCC3)c21 | 45.5%

System: HFL1
Assay: Cytotoxicity against HFL1 cells after 48 hrs by CellTiter96 AQueous one solution assay
Type: cell-based
Conditions: Homo sapiens, HFL1, 48 h
In short: as §2

SMILES | IC50
O=c1oc2ccccc2c2oc3ccc(O)c(CN4CCCCC4)c3c12 | > 50 µg/mL
COc1ccc2c(c1)oc(=O)c1c2oc2ccc(O)c(CN3CCCCC3)c21 | 50.2 µg/mL (≈ 132 µM)

System: Mycobacterium tuberculosis
Assay: Antitubercular activity against Mycobacterium tuberculosis H37Rv infected in Balb/C mouse assessed as reduction in bacterial growth in mouse serum at 100 mg/kg, po administered via gavage after 30 to 120 mins by MABA
Type: functional, organism-based
Conditions: not given
In short: as §1

SMILES | Activity
CCOC(=O)c1c(-c2ccccc2)oc2ccc(O)c(CN3CCC(C)CC3)c12 | inactive
O=c1oc2ccccc2c2oc3ccc(O)c(CN4CCCCC4)c3c12 | Active
CCOC(=O)c1c(-c2ccc(F)cc2)oc2ccc(O)c(CN3CCCCC3)c12 | inactive
COc1ccc2c(c1)oc(=O)c1c2oc2ccc(O)c(CN3CCCCC3)c21 | Active

System: not listed separately
Assay: Selectivity index, ratio of IC50 for human HEK293 cells to MIC=<90 for Mycobacterium tuberculosis H37Rv
Type: toxicity
Conditions: read-out: Selectivity Index

SMILES | selectivity ratio
O=c1oc2ccccc2c2oc3ccc(O)c(CN4CCCCC4)c3c12 | > 100
COc1ccc2c(c1)oc(=O)c1c2oc2ccc(O)c(CN3CCCCC3)c21 | > 100

System: Mycobacterium tuberculosis
Assay: Antitubercular activity against Mycobacterium tuberculosis by microdilution method
Type: functional
Conditions: not given
In short: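 Whole-cell MIC against M. tuberculosis strain H37Rv, measured by the microplate Alamar Blue assay (MABA) following a previously reported procedure; MIC values given in […].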

SMILES | MIC
CCOC(=O)c1c(NC(=O)c2c(F)c(F)c(F)c(F)c2F)sc(C(N)=O)c1C | 0.5 µM (≈ 0.211 µg/mL)
COC(=O)c1c(NC(=O)c2c(F)c(F)c(F)c(F)c2F)sc2c1CCCCC2 | 1 µM (≈ 0.419 µg/mL)

System: HEK293
Assay: Cytotoxicity against human HEK293 cells after 48 hrs by CellTiter96 AQueous one solution assay
Type: cell-based
Conditions: HEK293, 48 h
In short: as §2

SMILES | IC50
O=c1oc2ccccc2c2oc3ccc(O)c(CN4CCCCC4)c3c12 | > 50 µg/mL
COc1ccc2c(c1)oc(=O)c1c2oc2ccc(O)c(CN3CCCCC3)c21 | > 50 µg/mL

System: not listed separately
Assay: Cytotoxicity against human QSG7701 cells after 48 hrs by CellTiter96 AQueous one solution assay
Type: cell-based
Conditions: QSG7701, 48 h
In short: as §2

SMILES | IC50
O=c1oc2ccccc2c2oc3ccc(O)c(CN4CCCCC4)c3c12 | > 50 µg/mL
COc1ccc2c(c1)oc(=O)c1c2oc2ccc(O)c(CN3CCCCC3)c21 | 38.8 µg/mL (≈ 102 µM)

System: not listed separately
Assay: Selectivity index, ratio of IC50 for human MRC5 cells to MIC=<90 for Mycobacterium tuberculosis H37Rv
Type: toxicity
Conditions: read-out: Selectivity Index

SMILES | selectivity ratio
O=c1oc2ccccc2c2oc3ccc(O)c(CN4CCCCC4)c3c12 | > 100
COc1ccc2c(c1)oc(=O)c1c2oc2ccc(O)c(CN3CCCCC3)c21 | > 100
